Reference: ChEMBL document CHEMBL4321820, “Identification and Optimization of Mechanism-Based Fluoroallylamine Inhibitors of Lysyl Oxidase-like 2/3” (J Med Chem, 2019)
Blank lines part the entries; values can stand above or below the molecule they belong to.

Key:
Mus musculus = experiment: Effect on plasma AST level in CCl4-induced BALB/c mouse model of liver fibrosis at 15 mg/kg, po administered once daily for 6 weeks; type: ADME, organism-based; settings: in vivo, 1008 h
Procedure, shortened: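 CCl4 liver fibrosis in female BALB/c mice: CCl4 i.p. (1 mL/kg 25% in olive oil) twice weekly for 6 weeks, sacrifice 48 h after final injection. Oral once-daily dosing weeks 1-6 or weeks 4-6; imatinib 50 mg/kg daily weeks 1-6. ALT and AST measured in plasma.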

[1] = biological target: T1, Amine oxidase [flavin-containing] B (Homo sapiens, UniProt P27338); experiment: Inhibition of recombinant human MAOB expressed in baculovirus infected in BTI cells using benzylamine as substrate preincubated with enzyme for 30 mins followed by substrate addition and measured every 2.5 mins for 30 mins by Amplex-Red oxidation assay
T1 sequence (P27338 whole entry): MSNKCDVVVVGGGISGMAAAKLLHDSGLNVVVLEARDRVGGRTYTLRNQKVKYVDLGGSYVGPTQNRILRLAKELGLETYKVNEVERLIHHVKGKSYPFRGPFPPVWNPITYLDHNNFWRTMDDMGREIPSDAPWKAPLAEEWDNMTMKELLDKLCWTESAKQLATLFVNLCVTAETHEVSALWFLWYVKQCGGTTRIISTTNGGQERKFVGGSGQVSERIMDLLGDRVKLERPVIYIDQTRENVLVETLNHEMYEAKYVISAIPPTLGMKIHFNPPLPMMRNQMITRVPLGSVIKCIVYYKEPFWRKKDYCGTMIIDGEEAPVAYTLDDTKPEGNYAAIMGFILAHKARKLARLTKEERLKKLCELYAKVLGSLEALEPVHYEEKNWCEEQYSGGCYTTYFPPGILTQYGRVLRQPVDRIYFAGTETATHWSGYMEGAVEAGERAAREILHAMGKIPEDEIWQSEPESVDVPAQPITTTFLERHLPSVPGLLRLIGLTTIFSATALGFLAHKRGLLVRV

[2] = biological target: T2, Amine oxidase [copper-containing] 3 (Homo sapiens, UniProt Q16853); experiment: Inhibition of recombinant human SSAO using benzylamine as substrate preincubated with enzyme for 30 mins followed by substrate addition and measured every 2.5 mins for 30 mins by Amplex-Red oxidation assay
T2 sequence (Q16853 whole entry): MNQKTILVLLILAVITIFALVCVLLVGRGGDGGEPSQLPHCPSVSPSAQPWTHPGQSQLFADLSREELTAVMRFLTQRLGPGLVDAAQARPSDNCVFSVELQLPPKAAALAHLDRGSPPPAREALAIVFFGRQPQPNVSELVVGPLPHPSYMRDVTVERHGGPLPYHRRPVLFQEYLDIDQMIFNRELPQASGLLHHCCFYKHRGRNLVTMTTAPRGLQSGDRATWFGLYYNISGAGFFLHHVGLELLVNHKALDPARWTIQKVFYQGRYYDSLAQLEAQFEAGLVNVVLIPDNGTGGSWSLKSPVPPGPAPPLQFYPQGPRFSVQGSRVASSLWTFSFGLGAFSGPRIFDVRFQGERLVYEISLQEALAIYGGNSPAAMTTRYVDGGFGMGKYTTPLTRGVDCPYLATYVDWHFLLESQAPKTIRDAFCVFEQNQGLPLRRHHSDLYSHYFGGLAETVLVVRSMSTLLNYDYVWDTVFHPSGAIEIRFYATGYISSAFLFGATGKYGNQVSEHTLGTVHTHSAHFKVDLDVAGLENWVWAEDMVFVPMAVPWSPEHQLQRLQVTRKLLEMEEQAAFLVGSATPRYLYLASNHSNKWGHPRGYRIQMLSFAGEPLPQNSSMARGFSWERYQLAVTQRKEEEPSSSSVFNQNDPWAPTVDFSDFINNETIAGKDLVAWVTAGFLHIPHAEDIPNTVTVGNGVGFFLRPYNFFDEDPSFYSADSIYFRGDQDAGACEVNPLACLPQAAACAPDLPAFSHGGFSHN

[3] = biological target: T3, Amine oxidase [flavin-containing] A (Homo sapiens, UniProt P21397); experiment: Inhibition of recombinant human MAOA expressed in baculovirus infected in BTI cells using tyramine as substrate preincubated with enzyme for 30 mins followed by substrate addition and measured every 2.5 mins for 30 mins by Amplex-Red oxidation assay
T3 sequence (P21397 whole entry): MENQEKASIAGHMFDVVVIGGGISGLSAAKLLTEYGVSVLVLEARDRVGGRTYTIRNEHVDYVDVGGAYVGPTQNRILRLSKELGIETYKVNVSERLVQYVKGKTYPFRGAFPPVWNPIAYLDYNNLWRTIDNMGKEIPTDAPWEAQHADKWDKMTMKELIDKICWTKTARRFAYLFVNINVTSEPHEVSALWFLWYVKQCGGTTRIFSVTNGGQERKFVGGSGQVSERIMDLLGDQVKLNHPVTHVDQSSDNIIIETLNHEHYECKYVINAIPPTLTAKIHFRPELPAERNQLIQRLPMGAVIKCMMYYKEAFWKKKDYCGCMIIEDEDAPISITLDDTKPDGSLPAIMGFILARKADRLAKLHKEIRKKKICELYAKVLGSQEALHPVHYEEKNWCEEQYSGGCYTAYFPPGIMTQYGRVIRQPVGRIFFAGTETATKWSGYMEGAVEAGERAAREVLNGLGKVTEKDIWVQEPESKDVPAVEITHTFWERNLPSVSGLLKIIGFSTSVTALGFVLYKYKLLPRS

Lysyl oxidase homolog 2 = biological target: T4, Lysyl oxidase homolog 2 (Rattus norvegicus, UniProt B5DF27); experiment: Inhibition of recombinant rat LOLX2 using putrescine as substrate preincubated with enzyme for 30 mins followed by substrate addition and measured every 2.5 mins for 30 mins by Amplex-Red oxidation assay
T4 sequence (B5DF27 whole entry): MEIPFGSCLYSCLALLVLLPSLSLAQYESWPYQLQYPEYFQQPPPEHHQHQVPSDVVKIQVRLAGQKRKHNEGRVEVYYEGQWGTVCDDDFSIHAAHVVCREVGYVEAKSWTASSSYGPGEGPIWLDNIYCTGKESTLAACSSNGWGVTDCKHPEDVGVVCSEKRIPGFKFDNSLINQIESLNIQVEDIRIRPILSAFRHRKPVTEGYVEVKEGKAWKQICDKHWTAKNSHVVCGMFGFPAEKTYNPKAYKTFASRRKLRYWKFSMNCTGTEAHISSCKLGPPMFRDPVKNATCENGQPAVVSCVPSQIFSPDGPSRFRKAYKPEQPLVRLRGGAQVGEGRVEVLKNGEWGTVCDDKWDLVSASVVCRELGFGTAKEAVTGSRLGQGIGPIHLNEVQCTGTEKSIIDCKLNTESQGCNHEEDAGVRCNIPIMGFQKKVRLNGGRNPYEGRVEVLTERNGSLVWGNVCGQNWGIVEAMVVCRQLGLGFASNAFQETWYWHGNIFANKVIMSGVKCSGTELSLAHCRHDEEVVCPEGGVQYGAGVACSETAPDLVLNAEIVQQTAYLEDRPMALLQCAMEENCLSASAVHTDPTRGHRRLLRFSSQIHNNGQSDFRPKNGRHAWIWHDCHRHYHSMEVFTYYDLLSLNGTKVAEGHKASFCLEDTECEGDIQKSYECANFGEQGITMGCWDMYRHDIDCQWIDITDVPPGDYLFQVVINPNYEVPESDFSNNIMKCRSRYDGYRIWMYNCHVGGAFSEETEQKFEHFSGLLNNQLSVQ

SMILES: CCOC(=O)c1ccc2c(c1)c(-c1cccc(S(=O)(=O)N(C)C)c1)c(C)n2C/C(F)=C/CN.Cl
- Activity (Mus musculus): Non-Toxic

- IC50 ([1]; read-out: pIC50 (converted)): > 31.6 µM
- IC50 ([2]; read-out: pIC50 (converted)): 7.94 µM
- IC50 ([3]; read-out: pIC50 (converted)): > 31.6 µM
SMILES: Cc1c(-c2cccc(S(=O)(=O)N(C)C)c2)c2ccccc2n1C/C(F)=C/CN.Cl

- IC50 ([1]; read-out: IC50): > 30 µM
- IC50 (Lysyl oxidase homolog 2): 6 nM
- IC50 ([2]; read-out: IC50): > 30 µM
- IC50 ([3]; read-out: IC50): > 30 µM
SMILES: Cc1c(-c2cccc(S(=O)(=O)N(C)C)c2)c2cc(C(=O)O)ccc2n1C/C(F)=C/CN.Cl
